In brackets after ≈: the same amount, converted by molar mass. Activity calls are given as the source filed them. No cut-off for these calls is given here.
Assays:
Staphylococcus aureus [1] = assay: Antibacterial activity against methicillin resistant and vancomycin intermediate resistant Staphylococcus aureus MU50 assessed as reduction in bacterial growth incubated for 18 to 24 hrs by broth microdilution method; type: functional; conditions: time 18-24 hrs
In short: (§1)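 Broth microdilution in cation-adjusted Mueller-Hinton broth per CLSI; inoculum 10⁶ bacteria/mL. Two-fold serial dilutions, compound in broth with 5% DMSO mixed 1:1 with bacterial suspension, giving 2.5% DMSO final. Top concentration 0.1, 0.4 or 0.8 mM depending on solubility. Incubated 18–24 h at 37 °C. MIC = lowest concentration preventing visible growth.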

Pseudomonas aeruginosa = assay: Antibacterial activity against Pseudomonas aeruginosa PAO1 assessed as reduction in bacterial growth incubated for 18 to 24 hrs by broth microdilution method; type: functional, organism-based; conditions: time 18-24 hrs
In short: (§2)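 Microdilution in cation-adjusted Mueller-Hinton broth per CLSI; two-fold compound series in CAMHB with 5% DMSO mixed 1:1 with bacterial suspension, giving 10⁶ bacteria/mL inoculum and 2.5% DMSO final. Top concentrations 0.1, 0.4 or 0.8 mM depending on solubility. Incubated 18–24 h at 37 °C; MIC read as lowest concentration preventing visible growth.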

Enterococcus faecalis [2] = assay: Inhibition of recombinant Enterococcus faecalis C-terminal His6-tagged DdlB expressed in Escherichia coli LMG194 assessed as residual activity using D-Ala as substrate at 100 uM preincubated with enzyme for 30 mins followed by substrate addition and measured after 20 mins by malachite green based colorimetric analysis relative to control; conditions: time 50.0 min
In short: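 Purified E. faecalis His-tagged DdlB (20 mg/L) preincubated 30 min at 30 °C with 100 µM compound and 500 µM ATP in 20 mM Tris-HCl pH 7.4, 10 mM MgCl₂, 10 mM KCl, 10% DMSO; 1 mM D-Ala added, 20 min at 30 °C. Phosphate detected with malachite green reagent, A650 after 25 min dark; residual activity versus no-inhibitor control, triplicate.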

Staphylococcus aureus [3] = assay: Antibacterial activity against hospital-acquired vancomycin resistant Staphylococcus aureus VRS-1 assessed as reduction in bacterial growth incubated for 18 to 24 hrs by broth microdilution method; type: functional; conditions: time 18-24 hrs; in short: as §1
Enterococcus faecalis [4] = assay: Antibacterial activity against Enterococcus faecalis ATCC 29212 assessed as reduction in bacterial growth incubated for 18 to 24 hrs by broth microdilution method; type: functional; conditions: time 18-24 hrs
Staphylococcus aureus [5] = assay: Antibacterial activity against community-acquired methicillin and erythromycin resistant Staphylococcus aureus SA325 assessed as reduction in bacterial growth incubated for 18 to 24 hrs by broth microdilution method; type: functional; conditions: time 18-24 hrs; in short: as §1
[6] = Inhibition of recombinant Enterococcus faecalis C-terminal His6-tagged DdlB expressed in Escherichia coli LMG194 using D-Ala as substrate preincubated with enzyme for 30 mins followed by substrate addition and measured after 20 mins by malachite green based colorimetric analysis
In short: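 DdlB (20 mg/L) malachite green phosphate assay: enzyme, inhibitor and 500 µM ATP preincubated 30 min at 30 °C in Tris-HCl pH 7.4 buffer with MgCl₂, KCl and 10% DMSO, then 1 mM D-Ala for 20 min; A650 read. IC₅₀ from 11 concentrations, also run with 0.01% Triton X-100; mean ± SD of triplicates, n ≥ 2; EC₅₀ given where maximal inhibition stayed below 50%.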

Enterococcus faecalis [7] = assay: Antibacterial activity against vancomycin resistant Enterococcus faecalis JH2-2::C1 harboring constitutive expression of Ddl and vanB ligase assessed as reduction in bacterial growth incubated for 18 to 24 hrs by broth microdilution method; type: functional; conditions: time 18-24 hrs; in short: as §1
Klebsiella pneumoniae = assay: Antibacterial activity against Klebsiella pneumoniae ATCC700603 assessed as reduction in bacterial growth incubated for 18 to 24 hrs by broth microdilution method; type: functional, organism-based; conditions: 700603, time 18-24 hrs; in short: as §2
Staphylococcus aureus [8] = assay: Antibacterial activity against methicillin and linezolid resistant Staphylococcus aureus NRS119 assessed as reduction in bacterial growth incubated for 18 to 24 hrs by broth microdilution method; type: functional; conditions: time 18-24 hrs; in short: as §1
Staphylococcus aureus [9] = assay: Antibacterial activity against hospital-acquired methicillin/ciprofloxacin and moxifloxacin resistant Staphylococcus aureus SA481 assessed as reduction in bacterial growth incubated for 18 to 24 hrs by broth microdilution method; type: functional; conditions: time 18-24 hrs; in short: as §1
Escherichia coli = assay: Antibacterial activity against Escherichia coli ATCC 25922 assessed as reduction in bacterial growth incubated for 18 to 24 hrs by broth microdilution method; type: functional, organism-based; conditions: time 18-24 hrs; in short: as §2
Enterococcus faecalis [10] = assay: Antibacterial activity against vancomycin resistant Enterococcus faecalis BM4575 harboring VanE genotype, constitutive expression of Ddl and VanE D-Ala-D-Ser ligase assessed as reduction in bacterial growth incubated for 18 to 24 hrs by broth microdilution method; type: functional; conditions: time 18-24 hrs; in short: as §1
Enterococcus faecalis [11] = assay: Antibacterial activity against vancomycin resistant Enterococcus faecalis BM4390 harboring VanB mutant with inactive Ddl and constitutive expression of D-Ala-D-Lac assessed as reduction in bacterial growth incubated for 18 to 24 hrs by broth microdilution method; type: functional; conditions: time 18-24 hrs; in short: as §1
Staphylococcus aureus [12] = assay: Antibacterial activity against Staphylococcus aureus ATCC 25923 assessed as reduction in bacterial growth incubated for 18 to 24 hrs by broth microdilution method; type: functional; conditions: time 18-24 hrs
THP-1 [13] = assay: Cytotoxicity against human THP-1 cells assessed as reduction in cell viability at 1 times MIC measured after 1 to 2 hrs by trypan blue exclusion assay; type: cell-based; conditions: time 1-2 hrs
In short: (§3)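 Aliquots taken at 1, 2, 6, 24 h, mixed 1:1 with 0.4% Trypan blue for 5 min; percent blue-stained cells counted by light microscopy. DMSO control; triplicate, mean ± SD.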

THP-1 [14] = assay: Cytotoxicity against human THP-1 cells assessed as reduction in cell viability at 2 to 5 times MIC measured after 6 hrs by trypan blue exclusion assay; type: cell-based; conditions: thp-1, 6 h; in short: as §3
Staphylococcus aureus [15] = assay: Bacteriostatic activity against Staphylococcus aureus ATCC 25923 assessed as reduction in bacterial growth at 1 and 2 times MIC measured upto 24 hrs by time kill assay; type: functional, organism-based; conditions: time hrs <=24
In short: (§4)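 S. aureus ATCC 25923 grown overnight in CAMHB, pelleted, resuspended; compound added at 1, 2 or 5× MIC to give 10⁶ CFU/mL start with 5% DMSO (DMSO-only control). Sampled at 0, 5, 15, 30 min, 1, 2, 7, 24 h; 10-fold PBS dilutions plated on charcoal TSA, counted after 24 h at 37 °C. Bactericidal = ≥3-log₁₀ drop in 24 h; triplicate, mean ± SD.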

THP-1 [16] = assay: Cytotoxicity against human THP-1 cells assessed as reduction in cell viability at 1 times MIC measured after 6 hrs by trypan blue exclusion assay; type: cell-based; conditions: thp-1, 6 h; in short: as §3
[17] = Cytotoxicity against human THP-1 cells assessed as reduction in cell viability at 2 times MIC measured after 1 to 2 hrs by trypan blue exclusion assay; type: cell-based; conditions: time 1-2 hrs, read-out: INH; in short: as §3
Cell membrane [18] = assay: Disruption of bacterial cell membrane in Staphylococcus aureus ATCC 25923 assessed as reduction in bacterial colonies at 5X MIC measured after 2 hrs by time-kill kinetics assay
Staphylococcus aureus [19] = assay: Inhibition of Ddl in Staphylococcus aureus ATCC 25923 assessed as increase in D-Ala/D-Ala-D-Ala ratio at 2 times MIC incubated for 30 mins by UHPLC-MS/MS analysis
In short: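 Log-phase S. aureus ATCC 25923 in MHB with 5% DMSO (from OD₆₀₀ 0.05) treated with compound at 2× MIC for 0–30 min; untreated and D-cycloserine 2× MIC controls. Cells chilled, pelleted, washed in M9, lysed in ice-cold MeOH/H₂O/formic acid 80:20:0.1, supernatants derivatized with Marfey's reagent in triplicate; L-Ala, D-Ala, D-Ala-D-Ala quantified by UPLC-MS/MS.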

Cell membrane [20] = assay: Disruption of bacterial cell membrane in Staphylococcus aureus ATCC 25923 assessed as increase in PI uptake by measuring increase in fluorescence intensity at 5 times MIC measured every 10 mins for 2 hrs by PI dye based spectrophotometry
In short: (§5)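 Mid-log S. aureus ATCC 25923 (grown in MHB from OD₆₀₀ 0.05) washed into BET buffer (pH 7.5) at 1.11×10⁶ CFU/mL with 12 nM propidium iodide; compound at 1, 2, 5× MIC, 5% DMSO final. SDS 0.5% positive, buffer negative control. Fluorescence (ex 532/em 620 nm) read in the dark every 10 min for 2 h; triplicate.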

Staphylococcus aureus [21] = assay: Bactericidal activity against Staphylococcus aureus ATCC 25923 assessed as reduction in bacterial growth at 5 times MIC measured after 24 hrs by time kill assay; type: functional, organism-based; in short: as §4
Staphylococcus aureus [22] = assay: Bactericidal activity against Staphylococcus aureus ATCC 25923 assessed as reduction in bacterial growth at 5 times MIC measured after 7 hrs by time kill assay; type: functional, organism-based; in short: as §4
Cell membrane [23] = assay: Disruption of bacterial cell membrane in Staphylococcus aureus ATCC 25923 assessed as increase in PI uptake at 5 times MIC measured every 10 mins for 1 hr by PI dye based spectrophotometry; in short: as §5
[24] = Solubility of the compound in 1% DMSO at 5XMIC against Staphylococcus aureus ATCC 25923; type: physicochemical

| Structure (SMILES) | MIC (Staphylococcus aureus [1]) [µM] | Activity (Pseudomonas aeruginosa) | MIC (Staphylococcus aureus [3]) [µM] | MIC (Enterococcus faecalis [4]) [µM] | MIC (Staphylococcus aureus [5]) [µM] | IC50 [6] [nM] | MIC (Enterococcus faecalis [7]) [µM] | Activity (Klebsiella pneumoniae) | MIC (Staphylococcus aureus [8]) [µM] | MIC (Staphylococcus aureus [9]) [µM] | Activity (Escherichia coli) | MIC (Enterococcus faecalis [10]) [µM] | MIC (Enterococcus faecalis [11]) [µM] | MIC (Staphylococcus aureus [12]) [µM] | Activity (THP-1 [13]) | Activity (Staphylococcus aureus [15]) | cytotoxicity at 2 x MIC [17] [%] | Activity (Cell membrane [18]) [log10CFU/ml] | inhibition (Staphylococcus aureus [19]) | other results |
| --- | --- | --- | --- | --- | --- | --- | --- | --- | --- | --- | --- | --- | --- | --- | --- | --- | --- | --- | --- | --- |
| O=C(NC(=S)NNC(=O)c1ccccc1O)c1ccccc1 | > 100 | inactive | 100 (≈ 31.5 µg/mL) | 100 (≈ 31.5 µg/mL) | 100 (≈ 31.5 µg/mL) | 810 | > 100 | inactive | > 100 | 100 (≈ 31.5 µg/mL) | inactive | > 100 | > 100 | 100 (≈ 31.5 µg/mL) | – | – | – | – | – | Activity (Enterococcus faecalis [2]): > 50% |
| Oc1ccccc1/C=N/NC(=S)Nc1ccc(Cl)c(Cl)c1 | 25 (≈ 8.51 µg/mL) | inactive | 12.5 (≈ 4.25 µg/mL) | 12.5 (≈ 4.25 µg/mL) | 25 (≈ 8.51 µg/mL) | 1480 | 3.12 (≈ 1.06 µg/mL) | inactive | 12.5 (≈ 4.25 µg/mL) | 25 (≈ 8.51 µg/mL) | inactive | 6.25 (≈ 2.13 µg/mL) | 6.25 (≈ 2.13 µg/mL) | 12.5 (≈ 4.25 µg/mL) | Non-Toxic | Active | 5 | < 1 | Active | Activity (THP-1 [14]): Toxic; Activity (THP-1 [16]): Non-Toxic; Activity (Cell membrane [20]): 15 RFU; Activity (Staphylococcus aureus [21]): Active |
| Oc1ccccc1-c1n[nH]c(=S)n1-c1ccc(Cl)c(Cl)c1 | 400 (≈ 135 µg/mL) | inactive | 400 (≈ 135 µg/mL) | 400 (≈ 135 µg/mL) | 400 (≈ 135 µg/mL) | 299000 | 400 (≈ 135 µg/mL) | inactive | 400 (≈ 135 µg/mL) | 800 (≈ 271 µg/mL) | inactive | 400 (≈ 135 µg/mL) | > 800 | 400 (≈ 135 µg/mL) | Non-Toxic | Active | 5 | 2 | Active | Activity (Staphylococcus aureus [22]): Active; Activity (Cell membrane [23]): Active; solubility [24]: Insoluble |

Source: ChEMBL document CHEMBL4680268, “Pharmacomodulations of the benzoyl-thiosemicarbazide scaffold reveal antimicrobial agents targeting d-alanyl-d-alanine ligase in bacterio” (Eur J Med Chem, 2020)
